Assay results as given in ChEMBL document CHEMBL1123888, “Aldosterone antagonists. 2. Synthesis and biological activities of 11,12-dehydropregnane derivatives” (J Med Chem, 1987).
Active and inactive are the calls of the source. The rule behind the calls is not given here.

Key:
[1] = target: T1, Progesterone receptor (Rattus norvegicus) (UniProt Q63449); experiment: Relative binding affinity against progesterone receptor in […]
T1 sequence (whole entry): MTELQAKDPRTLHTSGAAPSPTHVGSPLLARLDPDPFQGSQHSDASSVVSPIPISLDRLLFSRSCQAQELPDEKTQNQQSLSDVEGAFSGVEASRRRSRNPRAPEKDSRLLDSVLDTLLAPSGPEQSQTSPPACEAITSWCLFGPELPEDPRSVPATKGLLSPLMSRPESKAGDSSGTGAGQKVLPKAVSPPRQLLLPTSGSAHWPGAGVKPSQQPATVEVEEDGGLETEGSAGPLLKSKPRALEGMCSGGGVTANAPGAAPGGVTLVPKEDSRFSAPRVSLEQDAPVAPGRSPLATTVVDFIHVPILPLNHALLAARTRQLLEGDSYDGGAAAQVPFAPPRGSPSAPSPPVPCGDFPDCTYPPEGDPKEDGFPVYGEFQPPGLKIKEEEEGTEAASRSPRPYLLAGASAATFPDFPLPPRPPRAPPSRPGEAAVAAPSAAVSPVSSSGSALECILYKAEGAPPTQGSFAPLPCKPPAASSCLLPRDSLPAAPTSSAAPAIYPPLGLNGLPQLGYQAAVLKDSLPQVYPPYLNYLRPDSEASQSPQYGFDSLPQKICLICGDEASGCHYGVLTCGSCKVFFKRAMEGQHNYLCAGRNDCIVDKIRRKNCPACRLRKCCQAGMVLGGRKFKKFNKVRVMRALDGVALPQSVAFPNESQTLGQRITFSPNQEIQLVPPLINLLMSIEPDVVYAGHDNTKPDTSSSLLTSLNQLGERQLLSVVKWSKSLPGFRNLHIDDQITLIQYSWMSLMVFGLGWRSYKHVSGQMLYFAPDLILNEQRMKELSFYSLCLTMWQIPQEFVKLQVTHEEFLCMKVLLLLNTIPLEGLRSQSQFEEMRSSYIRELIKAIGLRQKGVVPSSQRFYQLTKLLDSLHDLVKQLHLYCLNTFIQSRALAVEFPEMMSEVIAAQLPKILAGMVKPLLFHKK

[2] = target: T1, Progesterone receptor (Rattus norvegicus); experiment: In vivo relative Progestational activity in Male Sprague-Dawley rats was determined.; format: functional, organism-based
[3] = target: T2, Androgen receptor (Rattus norvegicus) (UniProt P15207); experiment: Relative binding affinity against Androgen receptor in Male Sprague-Dawley rats
T2 sequence (whole entry): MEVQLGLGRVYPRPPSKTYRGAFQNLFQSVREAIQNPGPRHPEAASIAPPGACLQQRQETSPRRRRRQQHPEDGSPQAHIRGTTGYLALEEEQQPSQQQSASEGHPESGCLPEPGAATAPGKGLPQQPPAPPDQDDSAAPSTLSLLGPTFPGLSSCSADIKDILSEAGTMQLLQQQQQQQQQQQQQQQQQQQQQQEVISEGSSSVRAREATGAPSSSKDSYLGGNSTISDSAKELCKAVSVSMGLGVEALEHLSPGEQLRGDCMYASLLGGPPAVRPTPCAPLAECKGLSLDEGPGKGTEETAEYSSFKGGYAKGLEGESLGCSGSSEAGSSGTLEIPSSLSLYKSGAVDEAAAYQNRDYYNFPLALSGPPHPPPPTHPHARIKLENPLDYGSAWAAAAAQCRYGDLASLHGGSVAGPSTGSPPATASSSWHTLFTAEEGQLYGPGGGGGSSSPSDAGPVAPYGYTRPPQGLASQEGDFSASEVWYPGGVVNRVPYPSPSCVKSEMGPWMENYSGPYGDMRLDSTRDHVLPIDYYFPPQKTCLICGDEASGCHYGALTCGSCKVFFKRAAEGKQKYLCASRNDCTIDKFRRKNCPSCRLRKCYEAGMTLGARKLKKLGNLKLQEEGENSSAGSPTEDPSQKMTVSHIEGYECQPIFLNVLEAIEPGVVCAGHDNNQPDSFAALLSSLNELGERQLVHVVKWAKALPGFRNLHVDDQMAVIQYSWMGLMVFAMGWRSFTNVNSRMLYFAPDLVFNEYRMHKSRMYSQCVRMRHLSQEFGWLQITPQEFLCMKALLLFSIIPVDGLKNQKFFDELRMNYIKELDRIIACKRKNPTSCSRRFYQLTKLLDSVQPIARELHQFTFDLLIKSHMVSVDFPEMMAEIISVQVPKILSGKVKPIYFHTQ
How it was run: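 Rat ventral prostate cytosol from 4-8-week-old rats castrated 1 day earlier. Incubated with various competitor concentrations and about 1 nM [3H]DHT or [3H]methyltrienolone for 16-20 h at 0 °C. Bound and free steroid separated by dextran-coated charcoal.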

[4] = target: T2, Androgen receptor (Rattus norvegicus); experiment: In vivo relative androgenic activity in Male Sprague-Dawley rats; format: functional, organism-based
[5] = target: T3, Mineralocorticoid receptor (Rattus norvegicus) (UniProt P22199); experiment: Relative binding affinity to the rat mineralocorticoid receptor determined in rat renal cytosol using [3]Ald as ligand
T3 sequence (whole entry): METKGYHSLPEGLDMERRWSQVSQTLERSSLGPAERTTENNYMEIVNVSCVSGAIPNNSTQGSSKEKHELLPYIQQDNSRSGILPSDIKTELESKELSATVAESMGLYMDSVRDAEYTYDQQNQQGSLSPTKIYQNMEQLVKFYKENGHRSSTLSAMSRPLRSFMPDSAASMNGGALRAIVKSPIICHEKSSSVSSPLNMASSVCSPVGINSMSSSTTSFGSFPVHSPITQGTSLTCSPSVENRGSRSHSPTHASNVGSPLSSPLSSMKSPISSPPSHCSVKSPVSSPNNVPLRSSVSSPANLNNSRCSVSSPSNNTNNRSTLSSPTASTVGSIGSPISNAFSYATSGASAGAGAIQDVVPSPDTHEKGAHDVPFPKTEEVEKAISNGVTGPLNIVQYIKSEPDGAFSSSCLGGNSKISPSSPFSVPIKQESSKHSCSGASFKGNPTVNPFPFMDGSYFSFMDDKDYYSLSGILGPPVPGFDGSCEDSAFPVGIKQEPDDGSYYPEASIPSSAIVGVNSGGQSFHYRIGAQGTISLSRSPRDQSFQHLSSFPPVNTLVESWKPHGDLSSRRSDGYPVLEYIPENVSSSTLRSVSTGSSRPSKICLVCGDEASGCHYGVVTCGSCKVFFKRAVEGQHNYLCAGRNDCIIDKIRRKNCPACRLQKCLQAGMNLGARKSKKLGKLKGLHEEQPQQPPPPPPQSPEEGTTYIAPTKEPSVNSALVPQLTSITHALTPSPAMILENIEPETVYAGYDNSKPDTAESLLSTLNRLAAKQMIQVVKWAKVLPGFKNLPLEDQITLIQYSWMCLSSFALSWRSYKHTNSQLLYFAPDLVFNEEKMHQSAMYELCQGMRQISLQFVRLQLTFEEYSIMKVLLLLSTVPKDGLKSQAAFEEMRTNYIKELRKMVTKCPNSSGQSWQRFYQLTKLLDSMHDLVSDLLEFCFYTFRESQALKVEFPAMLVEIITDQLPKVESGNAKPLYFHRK
How it was run: (§1)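 Renal cytosol came from male Sprague-Dawley rats (4-8 weeks) adrenalectomized bilaterally 1 or 2 days earlier. It was incubated with various competitor concentrations and about 1 nM [3H]Ald for 42-48 h at 0 °C or 100-120 min at 25 °C. Bound and free steroid were separated by DCC.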

[6] = target: T3, Mineralocorticoid receptor (Rattus norvegicus); experiment: Antagonist activity against Mineralocorticoid receptor after subcutaneous administration in Male Sprague Dawley rats; (+) =positive; format: functional, organism-based; conditions: filed as antagonist
How it was run: (§2)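 Male rats were bilaterally adrenalectomized (bioassay modified from Kagawa). Ald (1 µg/kg) was given sc, immediately followed by test compound in sesame oil sc or orally. Urine was collected from 2 to 6 h after steroid. Potency came from the urinary Na/K ratio of sample versus control, with 95% confidence limits.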

[7] = target: T3, Mineralocorticoid receptor (Rattus norvegicus); experiment: Displacement of [3]Aldosterone from mineralocorticoid receptor of rat renal cytosol at 0 degree Centigrade; how it was run: as §1
[8] = target: T1, Progesterone receptor (Rattus norvegicus); experiment: Relative binding affinity against progesterone receptor determined in rat […] cytosol using [3H]DHT as ligand
[9] = target: T3, Mineralocorticoid receptor (Rattus norvegicus); experiment: Agonist activity against Mineralocorticoid receptor was determined after subcutaneous administration in Male Sprague Dawley rats; (+) =positive; format: functional, organism-based; conditions: filed as agonist
[10] = target: T3, Mineralocorticoid receptor (Rattus norvegicus); experiment: Relative binding affinity against mineralocorticoid receptor determined in rat renal cytosol using [3]Ald as ligand; how it was run: as §1
[11] = target: T3, Mineralocorticoid receptor (Rattus norvegicus); experiment: Antagonist activity against Mineralocorticoid receptor was determined after subcutaneous administration in Male Sprague Dawley rats; format: functional, organism-based; how it was run: as §2
[12] = organism: Rattus norvegicus; experiment: Displacement of [3H]promegestone from progestin receptor of rat uterine cytosol at 0 degree Centigrade
How it was run: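 Uteri from estradiol-primed rats supplied the cytosol. It was incubated with various competitor concentrations and about 1 nM [3H]promegestone for 16-20 h at 0 °C. Bound and free steroid were separated by DCC. RBA (progesterone = 100%) = 100 × ratio of the 50%-inhibition concentrations of standard and competitor.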

## CC(=O)[C@H]1CC[C@H]2[C@@H]3CCC4=CC(=O)CC[C@]4(C)[C@H]3C=C[C@]12C
[1]
  relative binding affinity (RBA): 220
[2]
  Relative activity: 3

## CC(=O)[C@H]1CC[C@H]2[C@@H]3CCC4=CC(=O)CC[C@@H]4[C@H]3CC[C@]12C
[1]
  relative binding affinity (RBA): 650
[2]
  Relative activity: 10.7

## C[C@]12CC[C@H]3[C@@H](CCC4CC(=O)CC[C@@H]43)[C@@H]1CC[C@@H]2O (stereo partly drawn)
[3]
  relative binding affinity (RBA): 59
[4]
  Relative activity: 0.1

## CC(C)(C)C(=O)S[C@@H]1CC2=CC(=O)CCC2(C)C2C=CC3(C)C(CC[C@@]34CCC(=O)O4)C21 (stereo partly drawn)
[5]
  RBA: 42%
[6]
  Activity: Antagonist
[7]
  RBA: 46%
[8]
  RBA: 38%

## CC12C=CC(=O)C=C1C[C@@H](SC(=O)c1ccccc1)C1C2C=CC2(C)C1CC[C@@]21CCC(=O)O1 (stereo partly drawn)
[5]
  RBA: 37%
[9]
  Activity: Agonist
[10]
  RBA: 3.7%
[11]
  Activity: inactive

## CC12C=CC(=O)C=C1CCC1C2C=CC2(C)C1CC[C@@]21CCC(=O)O1 (stereo partly drawn)
[5]
  RBA: 71%
[9]
  Activity: Agonist
[10]
  RBA: 120%
[12]
  RBA: 7.5%
[11]
  Activity: inactive

## CC12CCC(=O)C=C1CCC1C2C=CC2(C)C1C1CC1[C@@]21CCC(=O)O1 (stereo partly drawn)
[5]
  RBA: 650%
[7]
  RBA: 310%

## CC(=O)[C@H]1CC[C@H]2[C@@H]3CCC4=CC(=O)CC[C@]4(C)[C@H]3CC[C@]12C
[1]
  RBA: 100%
[2]
  Relative activity: 1

## CC12CCC(=O)C=C1C=CC1C2C=CC2(C)C1C1CC1[C@@]21CCC(=O)O1 (stereo partly drawn)
[5]
  RBA: 320%
[11]
  Activity: inactive
[7]
  RBA: 290%
[8]
  RBA: 210%

## CC12CCC(=O)C=C1C[C@@H](SC(=O)c1ccccc1)C1C2C=CC2(C)C1CC[C@@]21CCC(=O)O1 (stereo partly drawn)
[5]
  RBA: 18%
[12]
  RBA: 25%
[11]
  Activity: inactive
[7]
  RBA: 11%

## CC12C=CC3C(CCC4CC(=O)CCC43C)C1CCC2O (stereo not drawn)
[3]
  relative binding affinity (RBA): 81
[4]
  Relative activity: 1
